The test system of test [1] is Plasmodium falciparum. Put plainly: In vitro antimalarial activity against chloroquine-resistant Plasmodium falciparum K1. It is filed as functional, organism-based. Put shortly: (§1)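 Parasites kept in continuous culture in human erythrocytes in RPMI 1640 with 25 mM HEPES, 32 mM NaHCO3 and 10% human serum, gassed 3% O2/4% CO2/93% N2. 48-h assay at 2% parasitemia, 0.5% haematocrit, drugs from DMSO stocks diluted in medium, triplicate. [3H]-hypoxanthine added at 24 h, further 24 h at 37 °C, scintillation counting. IC50 by probit interpolation of log dose–response.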

Test [2] concerns Plasmodium falciparum. The test is described as follows: In vitro antimalarial activity against Plasmodium falciparum HB. It is filed as functional, organism-based. Put shortly:
as §1

Another test has as its system Plasmodium yoelii. Put plainly: […] against Plasmodium yoelii NS in peter 4-day assay. Conditions: 96 h, in the assay text read “In vivo” for “In vitro”. It is filed as functional. Put shortly: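 Male CD-1 mice (n = 5 per dose group) infected ip with 10^6 parasitized erythrocytes in PBS. Oral gavage dosing at time 0 (2 h post-inoculation) and on days 1, 2 and 3, at 25, 10, 3, 1, 0.3 and 0.1 mg/kg. On day 4, Giemsa-stained tail-blood films were read microscopically for parasite density, and ED50 was derived.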

Consider `CC(C)NCc1ccc(Nc2ccnc3cc(Cl)ccc23)cc1O`, for which the half-maximal inhibitory concentration (IC50) with Plasmodium falciparum [1] was found to be 26.2 nM; in the test with Plasmodium falciparum [2], 20.2 nM.
In the same order, the values of `Oc1cc(Nc2ccnc3cc(Cl)ccc23)ccc1CN1CCCCC1` are 20.3 nM and 9.07 nM.
With `CCN(CC)Cc1ccc(Nc2ccnc3cc(Cl)ccc23)cc1O`, inhibition in the test with Plasmodium falciparum [2] was half-maximal at 9.02 nM (IC50).
Regarding `CN(C)Cc1ccc(Nc2ccnc3cc(Cl)ccc23)cc1O`, the IC50 in the test with Plasmodium falciparum [1] is 18.6 nM; in the test on Plasmodium falciparum [2] it was 14.8 nM.
Consider `Oc1cc(Nc2ccnc3cc(Cl)ccc23)ccc1CN1CCOCC1`, for which the 50% inhibitory concentration (IC50) in the test on Plasmodium falciparum [1] turned out to be 112 nM; in the test on Plasmodium falciparum [2] it was 97.2 nM.
With `CCCCN(CCCC)Cc1ccc(Nc2ccnc3cc(Cl)ccc23)cc1O`, the concentration for half-maximal inhibition (IC50) in the test on Plasmodium falciparum [1] stood at 37.2 nM; in the test on Plasmodium falciparum [2], 51.9 nM.
Compound `CCN(CC)Cc1cc(Nc2ccnc3cc(Cl)ccc23)ccc1O.Cl` registered an ED50 in the test with Plasmodium yoelii of 7.65 mg/kg. Further, in the test with Plasmodium falciparum [1], 15.1 nM corresponded to half-maximal inhibition (IC50).
For `Oc1cc(Nc2ccnc3cc(Cl)ccc23)ccc1CN1CCCC1`, the IC50 in the test with Plasmodium falciparum [1] was found to be 21.8 nM; in the test on Plasmodium falciparum [2], 28.4 nM.
In the case of `CCCN(CCC)Cc1ccc(Nc2ccnc3cc(Cl)ccc23)cc1O`, the figures for the IC50 in the test with Plasmodium falciparum [1] and in the test on Plasmodium falciparum [2] were 30.6 nM and 19.8 nM, respectively.
As to `CCNCc1ccc(Nc2ccnc3cc(Cl)ccc23)cc1O` [DESETHYL ISOQUINE], the 50% inhibitory concentration (IC50) with Plasmodium falciparum [1] was determined as 32.4 nM; in the test on Plasmodium falciparum [2], 16.2 nM.
For `CC(C)(C)NCc1ccc(Nc2ccnc3cc(Cl)ccc23)cc1O` [GSK-369796], the IC50 worked out at 32.8 nM in the test with Plasmodium falciparum [1] and 30 nM in the test with Plasmodium falciparum [2].
For `CCN(CC)Cc1ccc(Nc2ccnc3cc(Cl)ccc23)cc1O` [ISOQUINE], in the test with Plasmodium yoelii, it took a dose of 2.65 mg/kg to reach the 50% effect level (ED50).

As a reminder, the IC50 is the concentration that inhibits the measured activity by half. What is called ED50 is the dose at which the effect has come halfway, by size or by number of responders.
